In ChEMBL document CHEMBL4190374, “Structure-Function Evaluation of Imidazopyridine Derivatives Selective for δ-Subunit-Containing γ-Aminobutyric Acid Type A (GABAA) Receptors” (J Med Chem, 2018) one finds IC50, Imax and inhibition data, which are given here for 2 compounds.

For assay [1], the target named is T1, Gamma-aminobutyric acid receptor subunit alpha-6/beta-3/delta (Rattus norvegicus, UniProt P18506+P30191+P63079). Nature of the assay: Displacement of [3H]EBOB from rat GABA-A receptor alpha6beta3delta expressed in HEK293 cell membranes after 90 mins by liquid scintillation counting analysis. The procedure, abridged: (§1)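 Crude membranes from HEK 293 cells transiently Ca-phosphate-transfected with rat subunit cDNAs, harvested at 48 h. Membranes (150-200 µg protein) incubated with 3 nM [3H]EBOB in 50 mM Tris/citrate pH 7.3 plus 0.2 M NaCl. Compound up to 10 µM, final DMSO 0.1%, no GABA, 90 min at 21 °C. Bound radioligand collected by GF/C filtration and counted by scintillation.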
For orientation: Displacement assays read how much labelled ligand stays bound in the presence of the test substance.

Assay [2] addresses Gamma-aminobutyric acid receptor subunit alpha-6/beta-2/delta (Rattus norvegicus, UniProt P18506+P30191+P63138). In words: Displacement of [3H]EBOB from rat GABA-A receptor alpha6beta2delta expressed in HEK293 cell membranes after 90 mins by liquid scintillation counting analysis. The procedure, abridged: as §1
The target in assay [3] is T2, Gamma-aminobutyric acid receptor subunit alpha-6/beta-3/gamma-2 (Rattus norvegicus) (UniProt P18508+P30191+P63079). In words: Displacement of [3H]EBOB from rat GABA-A receptor alpha6beta3gamma2 expressed in HEK293 cell membranes up to 10 uM after 90 mins by liquid scintillation counting analysis relative to control. The procedure, abridged:
as §1

Assay [4] concerns the target Gamma-aminobutyric acid receptor subunit alpha-6/beta-2/delta (Rattus norvegicus) (UniProt P18506+P30191+P63138). Nature of the assay: Displacement of [3H]EBOB from rat GABA-A receptor alpha6beta2delta expressed in HEK293 cell membranes up to 10 uM after 90 mins by liquid scintillation counting analysis relative to control. The procedure, abridged:
as §1

The target in assay [5] is Gamma-aminobutyric acid receptor subunit alpha-1/beta-3/gamma-2 (Rattus norvegicus) (UniProt P18508+P62813+P63079). In words: Displacement of [3H]EBOB from rat GABA-A receptor alpha1beta3gamma2 expressed in HEK293 cell membranes at 20 uM after 90 mins by liquid scintillation counting analysis relative to control.
Assay [6] concerns the target Gamma-aminobutyric acid receptor subunit alpha-1/beta-3/delta (Rattus norvegicus) (UniProt P18506+P62813+P63079). In words: Displacement of [3H]EBOB from rat GABA-A receptor alpha1beta3delta expressed in HEK293 cell membranes at 20 uM after 90 mins by liquid scintillation counting analysis relative to control.
Assay [7] addresses Gamma-aminobutyric acid receptor subunit alpha-4/beta-3 (Rattus norvegicus) (UniProt P28471+P63079). In words: Displacement of [3H]EBOB from rat GABA-A receptor alpha4beta3 expressed in HEK293 cell membranes at 20 uM after 90 mins by liquid scintillation counting analysis relative to control.
Assay [8] concerns the target Gamma-aminobutyric acid receptor subunit alpha-4/beta-3/gamma-2 (Rattus norvegicus) (UniProt P18508+P28471+P63079). Nature of the assay: Displacement of [3H]EBOB from rat GABA-A receptor alpha4beta3gamma2 expressed in HEK293 cell membranes at 20 uM after 90 mins by liquid scintillation counting analysis relative to control.
Assay [9] deals with Gamma-aminobutyric acid receptor subunit alpha-4/beta-3/delta (Rattus norvegicus) (UniProt P18506+P28471+P63079). Nature of the assay: Displacement of [3H]EBOB from rat GABA-A receptor alpha4beta3delta expressed in HEK293 cell membranes at 20 uM after 90 mins by liquid scintillation counting analysis relative to control.
The target in assay [10] is T3, Gamma-aminobutyric acid receptor subunit alpha-6/beta-3 (Rattus norvegicus) (UniProt P30191+P63079). In words: Displacement of [3H]EBOB from rat GABA-A receptor alpha6beta3 expressed in HEK293 cell membranes at 20 uM after 90 mins by liquid scintillation counting analysis relative to control.
Assay [11] has as its target T3, Gamma-aminobutyric acid receptor subunit alpha-6/beta-3 (Rattus norvegicus). In words: (§2) Displacement of [3H]EBOB from rat GABA-A receptor alpha6beta3 expressed in HEK293 cell membranes after 90 mins in presence of GABA by liquid scintillation counting analysis.
Assay [12] deals with T4, Gamma-aminobutyric acid receptor subunit alpha-6/beta-3 (Rattus norvegicus, UniProt P30191+P63079). Described as §2.
The target of assay [13] is T2, Gamma-aminobutyric acid receptor subunit alpha-6/beta-3/gamma-2 (Rattus norvegicus). In words: (§3) Displacement of [3H]EBOB from rat GABA-A receptor alpha6beta3gamma2 expressed in HEK293 cell membranes after 90 mins in presence of GABA by liquid scintillation counting analysis.
For assay [14], the target named is T5, Gamma-aminobutyric acid receptor subunit alpha-6/beta-3/gamma-2 (Rattus norvegicus, UniProt P18508+P30191+P63079). Described as §3.
In assay [15] the target is T6, Gamma-aminobutyric acid receptor subunit alpha-6/beta-3/delta (Rattus norvegicus) (UniProt P18506+P30191+P63079). In words: (§4) Displacement of [3H]EBOB from rat GABA-A receptor alpha6beta3delta expressed in HEK293 cell membranes after 90 mins in presence of GABA by liquid scintillation counting analysis.
Assay [16] addresses T1, Gamma-aminobutyric acid receptor subunit alpha-6/beta-3/delta. Described as §4.
The target of assay [17] is GABA A receptor alpha-6/beta-2/gamma-2 (Rattus norvegicus) (UniProt P18508+P30191+P63138). Nature of the assay: Displacement of [3H]EBOB from rat GABA-A receptor alpha6beta2gamma2 expressed in HEK293 cell membranes at 10 uM after 90 mins by liquid scintillation counting analysis relative to control. The procedure, abridged:
as §1

The target in assay [18] is Gamma-aminobutyric acid receptor subunit alpha-6/beta-2 (Rattus norvegicus) (UniProt P30191+P63138). Nature of the assay: Displacement of [3H]EBOB from rat GABA-A receptor alpha6beta2 expressed in HEK293 cell membranes at 10 uM after 90 mins by liquid scintillation counting analysis relative to control. The procedure, abridged: as §1
Assay [19] concerns the target T4, Gamma-aminobutyric acid receptor subunit alpha-6/beta-3. Nature of the assay: Displacement of [3H]EBOB from rat GABA-A receptor alpha6beta3 expressed in HEK293 cell membranes after 90 mins by liquid scintillation counting analysis. The procedure, abridged:
as §1

Assay [20] concerns the target T5, Gamma-aminobutyric acid receptor subunit alpha-6/beta-3/gamma-2. In words: Displacement of [3H]EBOB from rat GABA-A receptor alpha6beta3gamma2 expressed in HEK293 cell membranes after 90 mins by liquid scintillation counting analysis. The procedure, abridged:
as §1

In assay [21] the target is T3, Gamma-aminobutyric acid receptor subunit alpha-6/beta-3 (Rattus norvegicus). Nature of the assay: Displacement of [3H]EBOB from rat GABA-A receptor alpha6beta3 expressed in HEK293 cell membranes up to 20 uM after 90 mins by liquid scintillation counting analysis relative to control.
Assay [22] concerns the target T2, Gamma-aminobutyric acid receptor subunit alpha-6/beta-3/gamma-2 (Rattus norvegicus). In words: Displacement of [3H]EBOB from rat GABA-A receptor alpha6beta3gamma2 expressed in HEK293 cell membranes up to 20 uM after 90 mins by liquid scintillation counting analysis relative to control.
Assay [23] concerns the target T6, Gamma-aminobutyric acid receptor subunit alpha-6/beta-3/delta (Rattus norvegicus). In words: Displacement of [3H]EBOB from rat GABA-A receptor alpha6beta3delta expressed in HEK293 cell membranes up to 20 uM after 90 mins by liquid scintillation counting analysis relative to control.

Active and inactive are the calls of the source. No cut-off for these calls is given here.

T1 sequence (P18506 whole entry): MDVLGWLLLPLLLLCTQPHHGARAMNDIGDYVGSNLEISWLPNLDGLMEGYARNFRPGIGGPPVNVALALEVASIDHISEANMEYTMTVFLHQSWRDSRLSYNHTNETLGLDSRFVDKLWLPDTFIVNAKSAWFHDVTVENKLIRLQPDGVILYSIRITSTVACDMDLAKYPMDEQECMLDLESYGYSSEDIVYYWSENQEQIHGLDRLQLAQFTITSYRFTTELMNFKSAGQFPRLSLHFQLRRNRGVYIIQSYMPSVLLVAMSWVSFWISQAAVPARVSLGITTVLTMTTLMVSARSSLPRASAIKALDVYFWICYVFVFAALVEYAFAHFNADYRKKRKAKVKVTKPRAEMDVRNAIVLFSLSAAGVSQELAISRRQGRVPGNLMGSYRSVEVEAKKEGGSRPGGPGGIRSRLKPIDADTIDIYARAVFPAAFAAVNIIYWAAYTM
T1 sequence (P30191 whole entry): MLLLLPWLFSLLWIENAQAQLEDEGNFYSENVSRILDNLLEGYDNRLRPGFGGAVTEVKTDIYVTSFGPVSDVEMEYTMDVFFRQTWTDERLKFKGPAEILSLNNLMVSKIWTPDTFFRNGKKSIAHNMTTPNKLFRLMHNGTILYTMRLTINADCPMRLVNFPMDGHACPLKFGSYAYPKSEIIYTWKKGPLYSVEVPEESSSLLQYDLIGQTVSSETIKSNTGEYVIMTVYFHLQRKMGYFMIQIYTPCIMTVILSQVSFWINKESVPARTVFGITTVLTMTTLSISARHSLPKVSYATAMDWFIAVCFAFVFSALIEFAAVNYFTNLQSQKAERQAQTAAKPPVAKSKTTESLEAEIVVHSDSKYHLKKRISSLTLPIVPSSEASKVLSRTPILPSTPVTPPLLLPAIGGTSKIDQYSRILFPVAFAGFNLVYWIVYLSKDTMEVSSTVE
T1 sequence (P63079 whole entry): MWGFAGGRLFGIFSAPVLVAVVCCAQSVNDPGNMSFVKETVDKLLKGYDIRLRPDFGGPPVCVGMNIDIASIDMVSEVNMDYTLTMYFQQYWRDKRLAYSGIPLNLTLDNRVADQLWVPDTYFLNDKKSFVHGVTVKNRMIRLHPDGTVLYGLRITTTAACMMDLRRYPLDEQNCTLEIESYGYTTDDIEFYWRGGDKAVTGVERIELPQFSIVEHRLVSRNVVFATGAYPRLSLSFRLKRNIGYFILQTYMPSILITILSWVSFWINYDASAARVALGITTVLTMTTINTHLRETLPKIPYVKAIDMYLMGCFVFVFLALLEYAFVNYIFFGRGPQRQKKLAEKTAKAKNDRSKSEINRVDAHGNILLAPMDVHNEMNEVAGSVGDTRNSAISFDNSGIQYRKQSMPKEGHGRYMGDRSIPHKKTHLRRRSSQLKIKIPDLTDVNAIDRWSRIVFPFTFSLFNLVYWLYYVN
T4 sequence (P30191 whole entry): as the sequence (P30191 whole entry) above
T4 sequence (P63079 whole entry): as the sequence (P63079 whole entry) above
T5 sequence (P18508 whole entry): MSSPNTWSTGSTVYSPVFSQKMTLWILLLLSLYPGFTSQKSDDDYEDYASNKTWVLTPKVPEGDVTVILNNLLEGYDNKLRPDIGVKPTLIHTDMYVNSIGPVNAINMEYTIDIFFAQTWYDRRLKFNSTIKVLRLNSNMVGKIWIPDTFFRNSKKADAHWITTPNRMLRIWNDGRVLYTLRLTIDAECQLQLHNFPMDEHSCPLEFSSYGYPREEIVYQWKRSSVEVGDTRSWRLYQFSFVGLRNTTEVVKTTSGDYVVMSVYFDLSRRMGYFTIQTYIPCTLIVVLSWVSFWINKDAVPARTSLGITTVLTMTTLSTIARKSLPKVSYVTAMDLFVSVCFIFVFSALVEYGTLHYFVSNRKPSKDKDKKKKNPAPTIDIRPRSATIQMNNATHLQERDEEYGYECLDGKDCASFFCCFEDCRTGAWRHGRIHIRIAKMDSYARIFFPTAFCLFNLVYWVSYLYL
T5 sequence (P30191 whole entry): as the sequence (P30191 whole entry) above
T5 sequence (P63079 whole entry): as the sequence (P63079 whole entry) above
Sequence of Gamma-aminobutyric acid receptor subunit alpha-6/beta-2/delta (P18506 whole entry): as the sequence (P18506 whole entry) above
Sequence of Gamma-aminobutyric acid receptor subunit alpha-6/beta-2/delta (P30191 whole entry): as the sequence (P30191 whole entry) above
Sequence of Gamma-aminobutyric acid receptor subunit alpha-6/beta-2/delta (P63138 whole entry): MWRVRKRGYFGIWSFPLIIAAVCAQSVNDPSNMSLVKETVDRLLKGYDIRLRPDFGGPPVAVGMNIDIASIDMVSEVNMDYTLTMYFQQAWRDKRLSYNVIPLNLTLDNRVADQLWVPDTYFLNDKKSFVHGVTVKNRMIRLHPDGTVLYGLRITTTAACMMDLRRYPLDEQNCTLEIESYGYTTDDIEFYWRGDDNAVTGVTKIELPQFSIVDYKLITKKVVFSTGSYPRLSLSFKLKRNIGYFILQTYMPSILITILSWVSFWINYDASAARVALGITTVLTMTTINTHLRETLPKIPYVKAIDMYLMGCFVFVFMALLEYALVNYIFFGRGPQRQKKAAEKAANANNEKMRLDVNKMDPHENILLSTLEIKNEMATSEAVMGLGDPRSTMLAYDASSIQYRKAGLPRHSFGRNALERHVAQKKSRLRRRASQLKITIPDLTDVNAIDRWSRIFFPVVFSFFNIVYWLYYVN

Consider `CCCCOc1ccc(C(=O)Nc2c(-c3cccs3)nc3ccc(Br)cn23)cc1`, for which the IC50 (usually the concentration needed to halve the response being measured) came out at 2.18 µM in assay [1]; 2.43 µM in [2]; 4.07 µM in assay [12]; 4.34 µM in assay [14]; 0.87 µM in [16]. Further, the Imax in assay [3] turned out to be 10%; in assay [4], 54%; in [11] it was 26%; in [13], 40%; in assay [15] it was 51%; in assay [17], 13%. In addition, the inhibition result in assay [5], in assay [6], in assay [7], in assay [8], in assay [9] and in assay [10] was “inactive” throughout. In assay [18], the inhibition entry is “inactive”.
In the case of `O=C(Nc1c(-c2cccs2)nc2ccc(Br)cn12)C1CCCCC1`, the results for the IC50 in assay [19], in assay [20] and in assay [1] were 16 µM, 25 µM and 10.1 µM, respectively. Moreover, the results for the Imax in assay [21], in assay [22] and in assay [23] were 21%, more than 89% and 85%, respectively.
